What was measured:
[1] = system: Radical scavenging activity; assay: Antioxidant activity of compound assessed as DPPH radical scavenging activity by colorimetric method; assay type: functional
Summary of the method: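 DPPH colorimetric scavenging assay: DPPH solution mixed with an equal volume of compound dissolved in ethanol, several dilutions tested, ethanol as control. After 30 min at room temperature, absorbance read at 517 nm. IC50 obtained by regression analysis of the mean values.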

[2] = Inhibition of soybean 15-LOX assessed as peroxide level by DMAB-MBTH method; set-up: species or system Glycine max
Summary of the method: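 Soybean lipoxygenase (SLO, 40,000 units/mL, 25 µL) and compound in ethanol preincubated 5 min at room temperature in 50 mM phosphate buffer pH 7.0; ethanol-only control. Reaction started with linoleic acid substrate in ethanol/100 mM KOH. After 7 min, 50 mM DMAB in 100 mM phosphate pH 7.0 was added, then MBTH/hemoglobin in phosphate pH 5.0, as colorimetric peroxide read-out.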

Row | IC50 [1] [µM] | IC50 [2] [µM] | SMILES
1 | 87.4 | 13.7 | COc1ccc(-c2[nH]c(=S)[nH]c2-c2ccccc2)cc1
2 | 30.3 | 24.9 | S=c1[nH]c(-c2ccccc2)c(-c2ccc(Cl)cc2)[nH]1
3 | 90 | 5.7 | CSc1ccc(-c2[nH]c(=S)[nH]c2-c2ccccc2)cc1
4 | 15.9 | 22.3 | CN(C)c1ccc(-c2[nH]c(=S)[nH]c2-c2ccc(Cl)cc2)cc1
5 | 15.2 | 9.4 | COc1ccc(-c2[nH]c(=S)[nH]c2-c2ccc(N(C)C)cc2)cc1
6 | 57.2 | 11 | COc1ccc(-c2[nH]c(=S)[nH]c2-c2ccc(F)cc2)cc1
7 | 14 | 4.7 | COc1ccc(-c2[nH]c(=S)[nH]c2-c2ccc(Cl)cc2)cc1
8 | 49 | 136 | CSc1ccc(-c2[nH]c(=S)[nH]c2-c2ccc(F)cc2)cc1
9 | 21.2 | 19.7 | CSc1ccc(-c2[nH]c(=S)[nH]c2-c2ccc(Cl)cc2)cc1
10 | > 250 | > 250 | COc1ccc(-c2nc(SC)[nH]c2-c2ccc(Cl)cc2)cc1
11 | 49.2 | 15.2 | S=c1[nH]c(-c2ccccc2)c(-c2ccccc2)[nH]1
12 | 143 | 23.4 | Fc1ccc(-c2[nH]c(=S)[nH]c2-c2ccc(F)cc2)cc1
13 | 107 | 62 | S=c1[nH]c(-c2ccc(Cl)cc2)c(-c2ccc(Cl)cc2)[nH]1
14 | 15.5 | 14.7 | COc1ccc(-c2nc(S)[nH]c2-c2ccc(OC)cc2)cc1
15 |  | 34.2 | Cc1nc(N2CCN(C)CC2)nc2c1Nc1ccccc1S2
16 | 6.2 |  | CC(Cc1ccc(O)c(O)c1)C(C)Cc1ccc(O)c(O)c1 (stereo not given) [NORDIHYDROGUAIARETIC ACID]

From ChEMBL document CHEMBL2202995, “Synthesis and SAR study of 4,5-diaryl-1H-imidazole-2(3H)-thione derivatives, as potent 15-lipoxygenase inhibitors” (Bioorg Med Chem, 2012)
